# Data as given in ChEMBL document CHEMBL3112444, “Synthesis and anticancer activity of focused compound libraries from the natural product lead, oroidin” (2014).
# Assays:
# [1] = Cytotoxicity against human U87 cells assessed as growth inhibition after 72 hrs by MTT assay; format: functional, U-87MG ATCC; conditions: U-87 MG
# Procedure, shortened: (§1)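 Cells in logarithmic growth kept in DMEM with 10% FBS, 10 mM sodium bicarbonate, penicillin 100 IU/mL, glutamine 4 mM, at 37 °C under 5% CO2. Plated in duplicate at 2500–4000 cells/well. Compound (30 mM DMSO stock) added 24 h after plating. MTT read at 540 nm after 72 h exposure.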
# [2] = Cytotoxicity against mouse SMA cells assessed as growth inhibition after 72 hrs by MTT assay; format: functional; procedure, shortened: as §1
# [3] = Cytotoxicity against human SJ-G2 cells assessed as growth inhibition after 72 hrs by MTT assay; format: functional; conditions: SJ-G2, 72 h; procedure, shortened: as §1
# [4] = Cytotoxicity against human MIA cells assessed as growth inhibition after 72 hrs by MTT assay; format: functional; procedure, shortened: as §1
# [5] = Cytotoxicity against human BE(2)-C cells assessed as growth inhibition after 72 hrs by MTT assay; format: functional; procedure, shortened: as §1
# [6] = system: DU-145; experiment: Cytotoxicity against human DU145 cells assessed as growth inhibition after 72 hrs by MTT assay; format: functional; conditions: DU-145, 72 h; procedure, shortened: as §1
# [7] = Cytotoxicity against human H460 cells assessed as growth inhibition after 72 hrs by MTT assay; format: functional; conditions: NCI-H460, 72 h; procedure, shortened: as §1
# [8] = system: A-431; experiment: Cytotoxicity against human A431 cells assessed as growth inhibition after 72 hrs by MTT assay; format: functional; conditions: A-431, 72 h; procedure, shortened: as §1
# [9] = system: A2780; experiment: Cytotoxicity against human A2780 cells assessed as growth inhibition after 72 hrs by MTT assay; format: functional; conditions: A2780, 72 h; procedure, shortened: as §1
# [10] = system: MCF7; experiment: Cytotoxicity against human MCF7 cells assessed as growth inhibition after 72 hrs by MTT assay; format: functional; conditions: MCF7, 72 h; procedure, shortened: as §1
# [11] = system: SW480; experiment: Cytotoxicity against human SW480 cells assessed as growth inhibition after 72 hrs by MTT assay; format: functional; conditions: SW480, 72 h; procedure, shortened: as §1
# [12] = system: HT-29; experiment: Cytotoxicity against human HT-29 cells assessed as growth inhibition after 72 hrs by MTT assay; format: functional; conditions: HT-29, 72 h; procedure, shortened: as §1
# [13] = Cytotoxicity against human U87 cells assessed as growth inhibition at 25 uM after 72 hrs by MTT assay relative to control; format: functional, U-87MG ATCC; conditions: U-87 MG, read-out: GI; procedure, shortened: as §1
# [14] = Cytotoxicity against mouse SMA cells assessed as growth inhibition at 25 uM after 72 hrs by MTT assay relative to control; format: functional; conditions: read-out: GI; procedure, shortened: as §1
# [15] = Cytotoxicity against human MIA cells assessed as growth inhibition at 25 uM after 72 hrs by MTT assay relative to control; format: functional; conditions: read-out: GI; procedure, shortened: as §1
# [16] = Cytotoxicity against human SJ-G2 cells assessed as growth inhibition at 25 uM after 72 hrs by MTT assay relative to control; format: functional; conditions: SJ-G2, 72 h, read-out: GI; procedure, shortened: as §1
# [17] = Cytotoxicity against human BE(2)-C cells assessed as growth inhibition at 25 uM after 72 hrs by MTT assay relative to control; format: functional; conditions: read-out: GI; procedure, shortened: as §1
# [18] = system: DU-145; experiment: Cytotoxicity against human DU145 cells assessed as growth inhibition at 25 uM after 72 hrs by MTT assay relative to control; format: functional; conditions: DU-145, 72 h, read-out: GI; procedure, shortened: as §1
# [19] = system: A-431; experiment: Cytotoxicity against human A431 cells assessed as growth inhibition at 25 uM after 72 hrs by MTT assay relative to control; format: functional; conditions: A-431, 72 h, read-out: GI; procedure, shortened: as §1
# [20] = Cytotoxicity against human H460 cells assessed as growth inhibition at 25 uM after 72 hrs by MTT assay relative to control; format: functional; conditions: NCI-H460, 72 h, read-out: GI; procedure, shortened: as §1
# [21] = system: A2780; experiment: Cytotoxicity against human A2780 cells assessed as growth inhibition at 25 uM after 72 hrs by MTT assay relative to control; format: functional; conditions: A2780, 72 h, read-out: GI; procedure, shortened: as §1
# [22] = system: MCF7; experiment: Cytotoxicity against human MCF7 cells assessed as growth inhibition at 25 uM after 72 hrs by MTT assay relative to control; format: functional; conditions: MCF7, 72 h, read-out: GI; procedure, shortened: as §1
# [23] = system: SW480; experiment: Cytotoxicity against human SW480 cells assessed as growth inhibition at 25 uM after 72 hrs by MTT assay relative to control; format: functional; conditions: SW480, 72 h, read-out: GI; procedure, shortened: as §1
# [24] = system: HT-29; experiment: Cytotoxicity against human HT-29 cells assessed as growth inhibition at 25 uM after 72 hrs by MTT assay relative to control; format: functional; conditions: HT-29, 72 h, read-out: GI; procedure, shortened: as §1
structure (smiles),measurement,setting,value
Nc1ncc(/C=C/CNC(=O)c2cc(Br)c(Br)[nH]2)[nH]1 [OROIDIN],GI50,[1],> 50 µM
same,GI50,[2],> 50 µM
same,GI50,[3],> 50 µM
same,GI50,[4],> 50 µM
same,GI50,[5],> 50 µM
same,GI50,[6],> 50 µM
same,GI50,[7],> 50 µM
same,GI50,[8],> 50 µM
same,GI50,[9],24 µM
same,GI50,[10],42 µM
same,GI50,[11],> 50 µM
same,GI50,[12],> 50 µM
same,inhibition of growth at 25 µM,[13],3%
same,inhibition of growth at 25 µM,[14],15%
same,inhibition of growth at 25 µM,[15],21%
same,inhibition of growth at 25 µM,[16],< 0%
same,inhibition of growth at 25 µM,[17],6%
same,inhibition of growth at 25 µM,[18],23%
same,inhibition of growth at 25 µM,[19],6%
same,inhibition of growth at 25 µM,[20],7%
same,inhibition of growth at 25 µM,[21],51%
same,inhibition of growth at 25 µM,[22],27%
same,inhibition of growth at 25 µM,[23],8%
same,inhibition of growth at 25 µM,[24],31%
